In the library only some 3.8% were active in any assay of this set; here they are far more common.
KCNQ1 block – blocks the human KCNQ1 potassium channel; CHO-K1 KCNQ1, FluxOR thallium flux fluorescence; active compounds read high; B-score at 10 µM; P51787; 310,000 compounds, 1.3% hits; AID 2642;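 active = compounds whose thallium flux B-score, printed positive for inhibition, exceeds three library SD while starting fluorescence stays within three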;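 also: channel opened by potassium depolarization with thallium stimulus after 20 min compound exposure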
hERG protect – shields human hERG channel from block by proarrhythmic agents | CHO-hERG, FluxOR thallium flux, dofetilide IC70 present | activation (rescue from dofetilide block), less the hit threshold, % at 10 µM | 310,000 compounds, 0.51% hits | AID 1511;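 active = activation above the mean of controls blocked by dofetilide plus 5 SD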;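 also: thallium influx through hERG after potassium depolarization seen as dye fluorescence rise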
KCNQ1 act – human KCNQ1 channel potentiation or activation; B-score at 10 µM; CHO-K1 KCNQ1, thallium flux FluxOR fluorescence; active compounds read high; 310,000 compounds, 0.35% hits;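 active = fluorescence ratio B-score, a plate-corrected score, at least three library SD, with initial intensity B-score within 5 SD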
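System: CHO-K1 cells stably expressing KCNQ1 / Medium: assay buffer for compound exposure, DMSO matched across wells / Reagent: thallium- and potassium-containing depolarizing buffer / Compound: one concentration, matched DMSO / Incubation: 20 min compound pretreatment at room temperature / Measured by: kinetic FluxOR fluorescence, 10 s baseline plus 110 s post-stimulus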
Kir21 inh – inhibitors of mouse Kir2.1 inward-rectifier potassium channel | 310,000 compounds, 0.85% hits | HEK293-Kir2.1, FluxOR thallium flux fluorescence; active compounds read low | B-score at 10 µM | P35561;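 active = fluorescence ratio B-score at or below minus 3 SD of library scores, with starting-brightness B-score within 2 SD, cut at about -4.2 in these data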;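 also: channel flux triggered by added potassium and thallium sulfate stimulus; B-score of peak minus minimum fluorescence over baseline after thallium stimulus; more negative B-score means stronger Kir2.1 block with less thallium influx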
KCNK3 block – human KCNK3 channel inhibition, primary screen; CHO-KCNK3 thallium flux, FluxOR fluorescence; active compounds read low; O14649; B-score at 10 µM; 340,000 compounds, 0.84% hits;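 active = B-score under library mean minus 4 SD, starting fluorescence ratio at most library mean plus 5 SD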;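 also: more negative B-score means stronger inhibition of thallium flux through KCNK3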
KCNK9 inh – human KCNK9 channel inhibition; Q9NPC2; HEK293 KCNK9, FluxOR thallium flux fluorescence; active compounds read low; B-score at 10 µM; 310,000 compounds, 1.2% hits;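 active = ratio B-score over 3 SD below the library mean, with starting fluorescence within 5 SD of its mean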;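 also: negative B-score means less thallium flux so channel inhibition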
Target sequence (Q9NPC2 whole entry, looked up): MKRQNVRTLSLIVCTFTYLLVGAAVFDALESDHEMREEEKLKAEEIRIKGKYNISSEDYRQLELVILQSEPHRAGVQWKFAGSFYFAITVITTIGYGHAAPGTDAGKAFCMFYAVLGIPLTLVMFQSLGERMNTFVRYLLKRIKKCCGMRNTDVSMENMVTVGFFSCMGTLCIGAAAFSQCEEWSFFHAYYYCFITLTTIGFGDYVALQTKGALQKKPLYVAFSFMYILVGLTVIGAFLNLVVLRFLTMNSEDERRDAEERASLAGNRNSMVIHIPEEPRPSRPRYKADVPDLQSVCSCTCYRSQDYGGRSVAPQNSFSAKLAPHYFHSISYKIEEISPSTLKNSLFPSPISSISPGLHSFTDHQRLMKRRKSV
KCNK9 inh conf – confirmation of human KCNK9 potassium channel inhibitors | shares compounds with KCNK9 inh | HEK293 KCNK9 cells, FluxOR thallium flux fluorescence | inhibition, % at 10 µM | 4,900 compounds, 43% hits;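 active = thallium signal inhibited by more than 5 SD of the compound-free buffer control wells, on both duplicate plates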
Kir21 sel – mouse Kir2.1 off-target activity of KCNK9 modulators | shares compounds with KCNK9 inh | Kir2.1 cells, FluxOR thallium flux fluorescence | inhibition, % at 10 µM | 4,900 compounds, 4% hits;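 active = thallium signal drop more than 5 SD beyond the mean of the no-compound control wells, seen in both duplicate plates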;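 also: signal is fluorescence rise after thallium addition divided by baseline fluorescence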
KCNK9 uninduced – second counter-screen for KCNK9 modulators: effect in non-induced cells; shares compounds with KCNK9 inh; non-induced KCNK9-HEK293, FluxOR thallium flux; inhibition, % at 10 µM; 4,900 compounds, 40% hits;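 active = thallium signal drop beyond 5 SD of the untreated control mean, on both duplicate plates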
A number is an active result; . = inactive; / = not tested or not shown.

SMILES	KCNQ1 block	hERG protect	KCNQ1 act	Kir21 inh	KCNK3 block	KCNK9 inh	KCNK9 inh conf	Kir21 sel	KCNK9 uninduced
COc1ccccc1/C=C(/CC(=O)NCc1ccc(F)cc1)c1nc2ccccc2s1	.	.	.	.	.	-16	66%	.	36%
Cc1ccc(-c2nnc(N3CCCCC3)c3ccccc23)cc1S(=O)(=O)NCC1CCCO1 (stereo not drawn)	.	.	.	.	.	-11.8	.	.	.
CCCC1CCC(=C(C#N)C(N)=O)CC1 (stereo not drawn)	.	.	.	.	.	-8.8	.	.	.
O=S(=O)(NC1CCCCC1Oc1ccccc1)c1ccc(Cl)cc1 (stereo not drawn)	.	.	.	.	.	.	/	/	/
Cn1c(=O)c2c(SCc3ccccn3)nc(CC(C)(C)C)nc2n(C)c1=O	.	.	.	.	.	.	.	.	.
Oc1ccc2ccccc2c1C=NCc1ccccc1	.	.	.	.	.	.	.	.	.
CSc1ncccc1C(=O)N1CCCC(C(=O)c2ccc3ccccc3c2)C1 (stereo not drawn)	.	.	.	.	.	.	.	.	.
NS(=O)(=O)c1ccc(CNC(=O)c2ccc(C(=O)c3ccccc3)cc2)cc1	/	/	/	/	.	/	/	/	/
CCCCn1c(N)c(N(CC(C)C)C(=O)CC2OC(=O)c3ccccc32)c(=O)[nH]c1=O (stereo not drawn)	.	.	.	.	.	.	/	/	/
COCc1ccc(C(=O)N2CCCC(Nc3ccc4c(c3)OCCO4)C2)o1 (stereo not drawn)	.	.	.	.	.	.	.	.	.
CC(C)C(C)NC(=O)COc1ccc(-c2ccccc2)cc1 (stereo not drawn)	.	.	.	.	.	-9.9	34%	.	.
Cc1cc(C)c(C)c(S(=O)(=O)NCC(=O)NCC2CCCCC2)c1C	.	.	.	.	.	-12	34%	.	26%
Nc1[nH]n2c(=O)c3c(nc2c1N=Nc1ccc(Cl)cc1)CCCC3	.	.	.	.	.	-9.6	39%	.	.
O=C(c1cccc(S(=O)(=O)N2CCCCC2)c1)N(CCc1ccccc1)Cc1ccccc1	6	.	.	.	.	-16.2	61.5%	.	35.5%
CSc1ccccc1NC(=O)COC(=O)CCc1ccccc1	.	.	.	.	.	.	/	/	/
Cc1nc2ccccc2n1Cc1ccccc1	.	.	.	.	.	.	/	/	/
COc1ccc(-c2csc3nc(-c4ccccc4OC)oc(=O)c23)cc1	.	.	.	.	.	-11	72%	.	.
CC(=O)c1cccc(OCC(O)CN2CCN(C(=O)c3ccco3)CC2)c1 (stereo not drawn)	.	.	.	.	.	.	/	/	/
COc1ccccc1OCCNC(=O)c1cccc(S(=O)(=O)NCc2ccccc2)c1	/	/	/	/	.	/	/	/	/
COc1cc(NC(=O)Cn2cnc(S(=O)(=O)N3CCCC3)c2)cc(OC)c1OC	.	.	.	.	.	.	/	/	/
COC(=O)[C@]1(C)N[C@H](CN(C)C(=O)Nc2ccc(C)cc2)[C@@H]2C(=O)N(C)C(=O)[C@@H]21	/	/	/	/	.	/	/	/	/
O=C(COc1ccc2c3c(c(=O)oc2c1)CCC3)N[C@@H](CSCc1ccccc1)C(=O)O	.	.	.	.	.	.	/	/	/
CN(C)c1nccc(N(Cc2ccccc2)Cc2ccccc2)c1C#N	.	.	.	.	.	.	.	.	24%
CCOC(=O)c1c(NC(=O)c2nn(CC)cc2Br)c(C#N)nn1-c1ccccc1	.	.	.	.	.	-9.3	30%	.	33%
COc1ccc(CCNC(=O)CN2C(=O)COc3ccc(S(=O)(=O)N4CCOCC4)cc32)cc1OC	.	.	.	.	.	.	/	/	/
SMILES	KCNQ1 block	hERG protect	KCNQ1 act	Kir21 inh	KCNK3 block	KCNK9 inh	KCNK9 inh conf	Kir21 sel	KCNK9 uninduced
O=C(N/N=C/c1cn(-c2cccs2)nc1-c1ccccc1)c1ccccc1Cl	.	.	.	.	.	-10	51.0%	.	.
O=C(CSCc1ccc(Cl)cc1)Nc1ccc(S(=O)(=O)N2CCCCCC2)cc1	.	.	.	.	.	.	.	.	.
CCOC(=O)c1cnc2c(OC)cccc2c1N1CCN(c2ccccc2OC)CC1	.	.	.	.	.	.	/	/	/
CC(=O)c1ccc(S(=O)(=O)Nc2c(C)nn(C)c2C)cc1	/	/	/	/	.	/	/	/	/
COC(=O)C1C=CC(OC2OC(COC(C)=O)C(OC(C)=O)C(OC(C)=O)C2OC(C)=O)n2c(=O)n(-c3ccccc3)c(=O)n21 (stereo not drawn)	/	/	/	/	.	/	/	/	/
COC(=O)c1ccc(COc2ccccc2/C=C(\C#N)C(=O)Nc2c(C)cccc2C)cc1	.	.	.	.	.	-13	76%	.	34%
Cc1nc(C)c(C(=O)N2CCCC(C(=O)c3ccc(Cl)cc3C)C2)s1 (stereo not drawn)	.	.	.	.	.	.	/	/	/
CC1CCN(C(=O)CCC(=O)N2CC(C)Oc3ccccc32)CC1 (stereo not drawn)	.	.	.	.	.	.	/	/	/
CCc1cc(=O)oc2c(C)c(O)c(CN3CCCCC3)cc12	.	.	.	.	.	.	/	/	/
c1ccc2c(Nc3ccc(N4CCOCC4)cc3)nc(N3CCOCC3)nc2c1	.	.	.	.	.	.	/	/	/
Cn1c2ccccc2c(=O)c2cc(C#Cc3cccc(N)c3)ccc21	/	/	/	/	.	/	/	/	/
Cc1sc2nc(SCc3nc4ccccc4[nH]3)n(Cc3ccco3)c(=O)c2c1C	.	.	.	.	.	-8.3	26%	.	32%
COCCN(CCOC)c1nc(-c2ccccc2)nc2ccccc12	.	.	.	.	.	.	/	/	/
COc1ccc(NC(=O)CN(C)C2=NS(=O)(=O)c3ccccc32)cc1Cl	/	/	/	/	.	/	/	/	/
COc1ccc(S(=O)(=O)n2ccc(C(C)Oc3ccc(-c4ccccc4)c(F)c3)n2)cc1 (stereo not drawn)	.	.	.	.	.	-11	61%	.	40%
CCc1ccc(-c2cc(C)no2)cc1S(=O)(=O)N1CCN(c2cc(C)ccc2C)CC1	.	.	.	.	.	.	.	.	.
COc1cc(C(=O)N2CCN(c3cccc(C(F)(F)F)c3)CC2)ccc1OCC(=O)N1CCOCC1	/	/	/	/	.	/	/	/	/
O=C1c2ccccc2C(Nc2ccccc2)N1c1cccnc1 (stereo not drawn)	.	.	.	.	.	.	/	/	/
CCCCCc1ccc(C(=O)CCC(=O)OCC(=O)N(CC)c2c(N)n(Cc3ccccc3)c(=O)[nH]c2=O)cc1	/	/	/	/	.	/	/	/	/
Cn1c(=O)c(C(=O)NCCCc2ccccc2)c(O)c2ccccc21	.	.	.	.	.	.	.	.	28%
CCCCn1c(-c2cccc3ccccc23)nc2cc3[nH]c(=O)c(C(C)C)nc3cc21	.	.	.	.	.	-11	54%	.	.
Cc1noc(C)c1S(=O)(=O)N1CCCN(C(=O)/C=C/c2ccccc2F)CC1	/	/	/	/	.	/	/	/	/
